# Experimental data taken from ChEMBL document CHEMBL1140127, “Enantiomeric propanolamines as selective N-methyl-D-aspartate 2B receptor antagonists” (J Med Chem, 2008).
# Molecular target: T1, Adrenergic receptor alpha-1 (Rattus norvegicus, UniProt P15823+P23944+P43140)
# T1 sequence (P15823 whole entry): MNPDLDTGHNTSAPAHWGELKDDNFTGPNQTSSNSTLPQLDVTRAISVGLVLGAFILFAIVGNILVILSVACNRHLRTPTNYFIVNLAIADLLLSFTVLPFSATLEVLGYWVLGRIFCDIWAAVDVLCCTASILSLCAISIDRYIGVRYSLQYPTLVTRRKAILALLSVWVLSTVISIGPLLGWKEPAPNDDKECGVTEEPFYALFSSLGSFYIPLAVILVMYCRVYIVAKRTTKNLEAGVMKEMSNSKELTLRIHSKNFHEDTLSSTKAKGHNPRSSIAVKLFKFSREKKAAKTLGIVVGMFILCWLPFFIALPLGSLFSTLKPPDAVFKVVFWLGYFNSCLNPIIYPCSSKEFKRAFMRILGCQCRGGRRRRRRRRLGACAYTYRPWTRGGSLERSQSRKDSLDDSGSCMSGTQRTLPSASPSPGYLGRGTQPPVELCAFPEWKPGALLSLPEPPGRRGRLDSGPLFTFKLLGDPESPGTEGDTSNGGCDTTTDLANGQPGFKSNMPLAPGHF
# T1 sequence (P23944 whole entry): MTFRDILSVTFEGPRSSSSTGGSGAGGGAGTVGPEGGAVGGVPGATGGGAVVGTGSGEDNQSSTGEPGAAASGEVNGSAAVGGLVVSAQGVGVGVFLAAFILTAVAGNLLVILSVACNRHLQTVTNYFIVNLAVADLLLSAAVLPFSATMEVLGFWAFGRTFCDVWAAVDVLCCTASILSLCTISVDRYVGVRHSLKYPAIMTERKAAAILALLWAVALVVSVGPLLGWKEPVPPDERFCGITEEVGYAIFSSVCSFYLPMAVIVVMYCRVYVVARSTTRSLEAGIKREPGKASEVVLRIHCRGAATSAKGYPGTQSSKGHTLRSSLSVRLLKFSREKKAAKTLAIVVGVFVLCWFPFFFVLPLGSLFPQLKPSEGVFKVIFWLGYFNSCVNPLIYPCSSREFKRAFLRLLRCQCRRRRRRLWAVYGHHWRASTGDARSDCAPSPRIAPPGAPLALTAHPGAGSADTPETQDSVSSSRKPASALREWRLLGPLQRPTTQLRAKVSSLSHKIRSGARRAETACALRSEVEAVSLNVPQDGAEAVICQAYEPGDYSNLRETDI
# T1 sequence (P43140 whole entry): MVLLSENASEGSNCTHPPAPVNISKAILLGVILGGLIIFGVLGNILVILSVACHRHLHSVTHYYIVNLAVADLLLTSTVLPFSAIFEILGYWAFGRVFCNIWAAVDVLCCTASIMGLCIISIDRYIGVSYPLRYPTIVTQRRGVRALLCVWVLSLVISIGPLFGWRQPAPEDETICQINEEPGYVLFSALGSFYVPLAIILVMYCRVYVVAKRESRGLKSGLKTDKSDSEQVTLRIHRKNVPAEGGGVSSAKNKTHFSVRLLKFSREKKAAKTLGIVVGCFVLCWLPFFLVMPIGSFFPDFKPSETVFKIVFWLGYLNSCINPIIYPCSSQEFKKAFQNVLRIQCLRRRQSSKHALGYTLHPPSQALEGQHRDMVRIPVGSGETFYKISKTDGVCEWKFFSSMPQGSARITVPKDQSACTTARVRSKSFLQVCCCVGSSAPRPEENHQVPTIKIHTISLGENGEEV
# Assay: Displacement of [3H]prazosin from alpha1 adrenergic receptor in rat brain
# Assay type: tissue-based
# Method in brief: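 Rat brain membranes; displacement of [3H]-prazosin at 4–6 concentrations, each point in duplicate. IC50 from displacement curves fitted by nonlinear least-squares regression.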
row,Compound,IC50
1,CS(=O)(=O)Nc1ccc(OC[C@@H](O)CN(CCc2ccc(Cl)c(Cl)c2)Cc2ccc(F)c(F)c2F)cc1,> 10000 nM
2,CS(=O)(=O)Nc1ccc(OC[C@@H](O)CN(CCc2ccc(Cl)c(Cl)c2)Cc2ccccc2F)cc1,> 10000 nM
3,CS(=O)(=O)Nc1ccc(OC[C@@H](O)CNCCc2ccc(Cl)cc2)cc1,9500 nM
4,CN(CCc1ccc(Cl)c(Cl)c1)C[C@H](O)COc1ccc(NS(C)(=O)=O)cc1,1400 nM
5,CS(=O)(=O)Nc1ccc(OC[C@@H](O)CN(CCc2ccc(Cl)c(Cl)c2)Cc2ccccc2O)cc1,> 10000 nM

# Molecular target: Glutamate NMDA receptor; Grin1/Grin2b (Rattus norvegicus, UniProt P35439+Q00960)
# Sequence (Q00960 whole entry, other chains not shown): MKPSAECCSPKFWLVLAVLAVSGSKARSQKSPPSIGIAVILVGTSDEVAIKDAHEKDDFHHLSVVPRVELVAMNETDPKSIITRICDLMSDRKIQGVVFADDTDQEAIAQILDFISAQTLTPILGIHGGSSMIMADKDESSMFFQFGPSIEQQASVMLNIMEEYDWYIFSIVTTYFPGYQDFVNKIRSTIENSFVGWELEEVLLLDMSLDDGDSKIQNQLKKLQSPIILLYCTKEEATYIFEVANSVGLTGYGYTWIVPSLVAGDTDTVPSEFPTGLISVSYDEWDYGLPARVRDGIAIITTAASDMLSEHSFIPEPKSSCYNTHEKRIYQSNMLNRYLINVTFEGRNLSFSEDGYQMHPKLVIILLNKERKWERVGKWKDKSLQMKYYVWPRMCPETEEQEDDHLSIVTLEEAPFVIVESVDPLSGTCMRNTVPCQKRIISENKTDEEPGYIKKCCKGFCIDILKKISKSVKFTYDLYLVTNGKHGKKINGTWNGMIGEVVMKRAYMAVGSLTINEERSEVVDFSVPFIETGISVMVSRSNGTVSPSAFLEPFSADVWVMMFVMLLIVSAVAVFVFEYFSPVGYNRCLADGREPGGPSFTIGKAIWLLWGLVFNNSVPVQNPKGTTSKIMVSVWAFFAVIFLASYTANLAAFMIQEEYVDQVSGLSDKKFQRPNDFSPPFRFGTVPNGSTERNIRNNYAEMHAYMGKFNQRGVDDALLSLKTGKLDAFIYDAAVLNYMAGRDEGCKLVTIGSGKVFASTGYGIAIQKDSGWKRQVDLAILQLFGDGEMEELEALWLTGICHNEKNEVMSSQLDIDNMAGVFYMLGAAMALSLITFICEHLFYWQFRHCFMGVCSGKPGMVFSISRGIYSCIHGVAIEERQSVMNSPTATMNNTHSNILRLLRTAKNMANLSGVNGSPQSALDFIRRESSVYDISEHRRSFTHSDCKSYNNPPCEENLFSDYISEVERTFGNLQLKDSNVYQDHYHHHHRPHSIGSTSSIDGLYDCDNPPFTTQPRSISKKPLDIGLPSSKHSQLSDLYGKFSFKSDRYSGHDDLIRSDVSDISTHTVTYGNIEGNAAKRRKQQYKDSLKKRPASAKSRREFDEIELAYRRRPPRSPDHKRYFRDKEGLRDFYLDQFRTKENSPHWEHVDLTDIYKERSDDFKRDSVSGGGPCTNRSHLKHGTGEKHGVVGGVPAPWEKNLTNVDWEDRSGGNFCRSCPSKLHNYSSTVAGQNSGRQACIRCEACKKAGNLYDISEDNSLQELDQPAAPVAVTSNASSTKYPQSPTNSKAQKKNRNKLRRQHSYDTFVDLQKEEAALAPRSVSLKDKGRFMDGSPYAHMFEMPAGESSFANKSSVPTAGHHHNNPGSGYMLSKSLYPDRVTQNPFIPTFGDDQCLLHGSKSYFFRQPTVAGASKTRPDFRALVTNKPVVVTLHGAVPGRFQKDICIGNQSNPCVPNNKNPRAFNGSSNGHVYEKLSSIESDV
# Assay: Inhibition of rat recombinant NR1/NR2B receptor expressed in Xenopus oocytes assessed as inhibition of glutamate and glycine-induced evoked current by two electrode voltage clamp method
# Assay type: cell-based, Oocyte
row,Compound,IC50
1,CS(=O)(=O)Nc1ccc(OC[C@@H](O)CNCCc2cccc(O)c2)cc1,4430 nM
2,C[C@H](NC[C@H](O)COc1ccc(NS(C)(=O)=O)cc1)c1cccc2ccccc12,5070 nM
3,CS(=O)(=O)Nc1ccc(OC[C@@H](O)CN(CCc2ccc(Cl)c(Cl)c2)Cc2ccc(F)c(F)c2F)cc1,51 nM
4,CS(=O)(=O)Nc1ccc(OC[C@@H](O)CNCCc2cccc(Cl)c2)cc1,628 nM
5,CS(=O)(=O)Nc1ccc(OC[C@@H](O)CNCCc2ccccc2Cl)cc1,429 nM
6,CS(=O)(=O)Nc1ccc(OC[C@@H](O)CN(CCc2ccc(Cl)c(Cl)c2)Cc2cccnc2)cc1,278 nM
7,CS(=O)(=O)Nc1ccc(OC[C@@H](O)CNCCc2ccc(O)cc2)cc1,7240 nM
8,Cc1cc(OC[C@@H](O)CNCCc2ccc(Cl)c(Cl)c2)ccc1NS(C)(=O)=O,687 nM
9,CCS(=O)(=O)Nc1ccc(OC[C@@H](O)CNCCc2ccc(Cl)c(Cl)c2)cc1,587 nM
10,COc1cccc(OC)c1CN(CCc1ccc(Cl)c(Cl)c1)C[C@H](O)COc1ccc(NS(C)(=O)=O)cc1,11900 nM
11,CS(=O)(=O)Nc1ccc(OC[C@@H](O)CNCCc2ccc(O)c(O)c2)cc1,> 100000 nM
12,O=[N+]([O-])c1ccc(OC[C@@H](O)CNCCc2ccc(Cl)c(Cl)c2)cc1,9380 nM
13,CS(=O)(=O)Nc1ccc(OC[C@@H](O)CNCCc2ccc3c(c2)OCO3)cc1,951 nM
14,CS(=O)(=O)Nc1ccc(OC[C@H](O)CN(CCc2ccc(Cl)c(Cl)c2)Cc2ccccc2O)cc1,433 nM
15,CS(=O)(=O)Nc1ccc(OC[C@@H](O)CNCCc2ccc(Cl)c(Cl)c2)c(F)c1,72 nM
16,CS(=O)(=O)Nc1ccc(OC[C@@H](O)CN(CCc2ccc(Cl)c(Cl)c2)Cc2cccc3c2OCO3)cc1,5010 nM
17,CC(=O)Nc1ccc(OC[C@@H](O)CNCCc2ccc(Cl)c(Cl)c2)cc1,4370 nM
18,CS(=O)(=O)Nc1ccc(OC[C@@H](O)CN(CCc2ccccc2)CCc2ccc(Cl)c(Cl)c2)cc1,3510 nM
19,CS(=O)(=O)Nc1ccc(OC[C@@H](O)CN(CCc2ccc(Cl)c(Cl)c2)Cc2ccccc2[N+](=O)[O-])cc1,589 nM
20,CS(=O)(=O)Nc1ccc(OC[C@@H](O)CNCCc2ccccc2O)cc1,2000 nM
21,O=C(Nc1ccc(OC[C@@H](O)CNCCc2ccc(Cl)c(Cl)c2)cc1)C(Cl)(Cl)Cl,10600 nM
22,CS(=O)(=O)Nc1ccc(OC[C@@H](O)CNCCc2ccccc2F)cc1,573 nM
23,CS(=O)(=O)Nc1ccc(OC[C@@H](O)CN(CCc2ccc(Cl)c(Cl)c2)Cc2c(F)c(F)c(F)c(F)c2F)cc1,524 nM

row,Compound,IC50
1,CN(CCc1ccc(Cl)c(Cl)c1)C[C@@H](O)COc1ccc(NS(C)(=O)=O)cc1,253 nM
2,CCCCCN(CCc1ccc(Cl)c(Cl)c1)C[C@H](O)COc1ccc(NS(C)(=O)=O)cc1,659 nM
3,CCCCS(=O)(=O)Nc1ccc(OC[C@@H](O)CNCCc2ccc(Cl)c(Cl)c2)cc1,6790 nM
4,COc1cccc(CN(CCc2ccc(Cl)c(Cl)c2)C[C@H](O)COc2ccc(NS(C)(=O)=O)cc2)c1OC,2790 nM
5,CS(=O)(=O)Nc1ccc(OC[C@@H](O)CN(CCc2ccc(Cl)c(Cl)c2)Cc2ccccc2F)cc1,80 nM
6,CS(=O)(=O)Nc1ccc(OC[C@@H](O)CN(CCc2ccc(Cl)c(Cl)c2)Cc2ccc(O)cc2O)cc1,146 nM
7,Cc1ccccc1CN(CCc1ccc(Cl)c(Cl)c1)C[C@H](O)COc1ccc(NS(C)(=O)=O)cc1,5700 nM
8,CS(=O)(=O)Nc1ccc(OC[C@@H](O)CN(CCc2ccc(Cl)c(Cl)c2)Cc2ccccc2Br)cc1,38 nM
9,CS(=O)(=O)Nc1ccc(OC[C@@H](O)CNCCc2ccc(Cl)cc2)cc1,101 nM
10,Cc1ccc(CN(CCc2ccc(Cl)c(Cl)c2)C[C@H](O)COc2ccc(NS(C)(=O)=O)cc2)cc1,5410 nM
11,O=C(Nc1ccc(OC[C@@H](O)CNCCc2ccc(Cl)c(Cl)c2)cc1)C(Cl)Cl,12800 nM
12,CS(=O)(=O)Nc1ccc(OC[C@@H](O)CN(CCc2ccc(Cl)c(Cl)c2)CC2CCCCC2)cc1,9840 nM
13,CN(CCc1ccc(Cl)c(Cl)c1)C[C@H](O)COc1ccc(NS(C)(=O)=O)cc1,130 nM
14,CS(=O)(=O)Nc1ccc(OC[C@@H](O)CN(CCc2ccc(Cl)c(Cl)c2)Cc2ccccc2Cl)cc1,479 nM
15,CS(=O)(=O)Nc1ccc(OC[C@@H](O)CNCCc2ccc(Cl)c(Cl)c2)cc1F,427 nM
16,CS(=O)(=O)Nc1ccc(OC[C@@H](O)CN(CCc2ccc(Cl)c(Cl)c2)Cc2ccc(O)cc2)cc1,113 nM
17,CS(=O)(=O)Nc1ccc(OC[C@@H](O)CNCCc2cccc(F)c2)cc1,853 nM
18,CS(=O)(=O)Nc1ccc(OC[C@@H](O)CNCCc2ccc([N+](=O)[O-])cc2)cc1,1140 nM
19,CN(c1ccc(OC[C@@H](O)CNCCc2ccc(Cl)c(Cl)c2)cc1)S(C)(=O)=O,9910 nM
20,CS(=O)(=O)Nc1ccc(OC[C@@H](O)CN(CCc2ccc(Cl)c(Cl)c2)Cc2ccccc2O)cc1,662 nM
21,CCCS(=O)(=O)Nc1ccc(OC[C@@H](O)CNCCc2ccc(Cl)c(Cl)c2)cc1,6100 nM
22,CS(=O)(=O)Nc1ccc(OC[C@@H](O)CN(CCc2ccc(Cl)c(Cl)c2)Cc2nccs2)cc1,3580 nM
23,CS(=O)(=O)Nc1ccc(OC[C@H](O)CNCCc2ccc(Cl)c(Cl)c2)cc1,188 nM

row,Compound,IC50
1,CS(=O)(=O)Nc1ccc(OC[C@@H](O)CN(CCc2ccc(Cl)c(Cl)c2)Cc2cccc(F)c2)cc1,249 nM
2,CS(=O)(=O)Nc1ccc(OC[C@@H](O)CN(CCc2ccc(Cl)c(Cl)c2)CCc2ccccc2O)cc1,755 nM
3,CC(C)N(CCc1ccc(Cl)c(Cl)c1)C[C@H](O)COc1ccc(NS(C)(=O)=O)cc1,603 nM
4,CS(=O)(=O)Nc1ccc(OC[C@H](O)CN(CCO)CCc2ccc(Cl)c(Cl)c2)cc1,173 nM
5,CS(=O)(=O)Nc1ccc(OC[C@@H](O)CN(CCc2ccc(Cl)c(Cl)c2)Cc2c(F)cccc2F)cc1,281 nM
6,CS(=O)(=O)Nc1ccc(OC[C@@H](O)CN(CCc2ccc(Cl)c(Cl)c2)Cc2ccc(F)cc2)cc1,275 nM
7,CS(=O)(=O)Nc1ccc(OC[C@@H](O)CNCCc2ccc(F)cc2)cc1,748 nM
8,CS(=O)(=O)Nc1ccc(OC[C@@H](O)CNCCc2ccc(F)c(Cl)c2)cc1,397 nM
9,CS(=O)(=O)Nc1ccc(OC[C@@H](O)CNCCc2cc(O)cc(O)c2)cc1,> 100000 nM
10,COc1ccccc1CN(CCc1ccc(Cl)c(Cl)c1)C[C@H](O)COc1ccc(NS(C)(=O)=O)cc1,3860 nM
11,CS(=O)(=O)Nc1ccc(OC[C@@H](O)CNCCc2ccc(Cl)cc2Cl)cc1,2320 nM
12,CCCN(CCc1ccc(Cl)c(Cl)c1)C[C@H](O)COc1ccc(NS(C)(=O)=O)cc1,635 nM
13,CS(=O)(=O)Nc1cccc(OC[C@@H](O)CNCCc2ccc(Cl)c(Cl)c2)c1,530 nM
14,CCCCN(CCc1ccc(Cl)c(Cl)c1)C[C@@H](O)COc1ccc(NS(C)(=O)=O)cc1,1280 nM
15,CC(=O)Oc1ccccc1CN(CCc1ccc(Cl)c(Cl)c1)C[C@H](O)COc1ccc(NS(C)(=O)=O)cc1,500 nM
16,CS(=O)(=O)Nc1ccccc1OC[C@@H](O)CNCCc1ccc(Cl)c(Cl)c1,12000 nM
17,CS(=O)(=O)Nc1ccc(OC[C@@H](O)CN(CCc2ccc(Cl)c(Cl)c2)Cc2ccccc2)cc1,177 nM
18,CS(=O)(=O)Nc1ccc(OC[C@@H](O)CN(CCc2ccc(Cl)c(Cl)c2)Cc2cccc(O)c2O)cc1,1820 nM
19,O=S(=O)(Nc1ccc(OC[C@@H](O)CNCCc2ccc(Cl)c(Cl)c2)cc1)c1ccccc1,1450 nM
20,CS(=O)(=O)Nc1ccc(OC[C@H](O)CN(CCc2ccc(Cl)c(Cl)c2)Cc2cccc(O)c2)cc1,409 nM
21,CS(=O)(=O)Nc1ccc(OC[C@@H](O)CN(CCc2ccc(Cl)c(Cl)c2)Cc2ccccc2C(F)(F)F)cc1,3720 nM
